# Source: ChEMBL document CHEMBL1125195, “Novel compounds possessing potent cAMP and cGMP phosphodiesterase inhibitory activity. Synthesis and cardiovascular effects of a series of imidazo[1,2-a]quinoxalinones and imidazo[1,5-a]quinoxalinones and their aza analogues” (J Med Chem, 1991)
# Active and inactive are the calls of the source. The calls are words filed in the database; no cut-off is given here.
# Key:
# [1] = Inhibition of crude cGMP phosphodiesterase from canine thoracic aorta; type: tissue-based, Canis lupus familiaris
# How it was run: (§1)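 Crude homogenates: cAMP PDE from canine cardiac tissue, cGMP PDE from canine thoracic aorta. Value is drug concentration (μM) giving 50% inhibition. Mean of at least three determinations, ranges within ±10%.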
# [2] = Inhibition of crude cAMP phosphodiesterase from canine […]; set-up: species or system Canis lupus familiaris; how it was run: as §1
# [3] = In vitro increase in contractile force in ferret papillary muscle strips.; type: functional, Mustela putorius furo, Muscle tissue
# How it was run: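 Ferret papillary muscle; value is drug concentration (μM) giving a 20% rise in contractile force. Mean of at least two determinations, ranges within ±10%. Inotropic effect also tested with 1 μM propranolol co-administered. NR means not reached at 100 μM.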
# Canis familiaris [4] = species: Canis familiaris; experiment: In vitro vascular relaxation in canine mesenteric veins precontracted with phenylephrine.; type: functional; settings: Canis lupus familiaris, Mesenteric vein
# How it was run: (§2)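 Isolated vessels in warm PSS. Arteries constricted with prostaglandin F2α, veins with phenylephrine. Cumulative drug challenges, each added after relaxation plateaued. Delta force is expressed as % of agonist actual force (total minus basal) and as % of maximal relaxation. EC50 is found by linear interpolation between the points bracketing 50% relaxation. Afterwards tissues were rinsed every 10 min, reconstricted, and challenged with acetylcholine (arteries) or thrombin (veins).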
# Canis familiaris [5] = species: Canis familiaris; experiment: In vitro vascular relaxation in canine coronary arteries precontracted with prostaglandin F2alpha.; type: functional; settings: Canis lupus familiaris; how it was run: as §2
# [6] = Inhibition of crude cAMP phosphodiesterase from canine […] (NR = no effect at 100 uM); set-up: species or system Canis lupus familiaris; how it was run: as §1
# Canis familiaris [7] = experiment: Percent change in mean arterial blood pressure after intravenous administration in anesthetized dogs at 0.1 mg/kg (NC<10%); type: functional, Canis lupus familiaris
# Canis familiaris [8] = experiment: (§3) Percent change in left ventricle contractile force in anesthetized dogs after intravenous administration at 0.3 mg/kg; type: functional, Canis lupus familiaris, Heart left ventricle
# How it was run: (§4)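 Anesthetized dogs, drug given intravenously at the stated dose. Percent change recorded in LV dP/dt (contractile force), heart rate and mean arterial pressure. Mean of at least four determinations; LV dP/dt ranges within ±10%.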
# Canis familiaris [9] = experiment: Percent change heart rate after intravenous administration in anesthetized dogs at 1.0 mg/kg; type: functional, Canis lupus familiaris; how it was run: as §4
# Canis familiaris [10] = experiment: Percent change in heart rate after intravenous administration in anesthetized dogs at 0.3 mg/kg; type: functional, Canis lupus familiaris
# Canis familiaris [11] = experiment: Percent change heart rate after intravenous administration in anesthetized dogs at 0.1 mg/kg; type: functional, Canis lupus familiaris
# Canis familiaris [12] = experiment: (§5) Percent change in left ventricle contractile force in anesthetized dogs after intravenous administration at 1.0 mg/kg; type: functional, Canis lupus familiaris, Heart left ventricle; how it was run: as §4
# Canis familiaris [13] = experiment: Percent change in left ventricle contractile force in anesthetized dogs after intravenous administration at 0.1 mg/kg; type: functional, Canis lupus familiaris, Heart left ventricle
# Canis familiaris [14] = experiment: (§6) Percent change in mean arterial blood pressure after intravenous administration in anesthetized dogs at 1.0 mg/kg; type: functional, Canis lupus familiaris; how it was run: as §4
# Canis familiaris [15] = experiment: (§7) Percent change in mean arterial blood pressure after intravenous administration in anesthetized dogs at 1.0 mg/kg (NC<10%); type: functional, Canis lupus familiaris
# Canis familiaris [16] = experiment: Percent change in heart rate after intravenous administration in anesthetized dogs at 0.1 mg/kg (NC<10%); type: functional, organism-based; set-up: dose 0.1 mg/kg; settings: Canis lupus familiaris
# Canis familiaris [17] = experiment: Percent change in mean arterial blood pressure after intravenous administration in anesthetized dogs at 0.1 mg/kg; type: functional, Canis lupus familiaris
# Canis familiaris [18] = experiment: as §6; type: functional, Canis lupus familiaris; remark: listed apart in the source
# Canis familiaris [19] = experiment: as §5; type: functional, Canis lupus familiaris, Heart left ventricle; remark: listed apart in the source
# Canis familiaris [20] = experiment: (§8) Percent change in mean arterial blood pressure after intravenous administration in anesthetized dogs at 0.3 mg/kg; type: functional, Canis lupus familiaris
# Canis familiaris [21] = experiment: Percent change in heart rate after intravenous administration in anesthetized dogs at 1.0 mg/kg; type: functional, Canis lupus familiaris
# Canis familiaris [22] = experiment: as §3; type: functional, Canis lupus familiaris, Heart left ventricle; remark: listed apart in the source
# Canis familiaris [23] = experiment: Percent change in mean arterial blood pressure after intravenous administration in anesthetized dogs at 0.3 mg/kg (NC<10%); type: functional, organism-based; set-up: dose 0.3 mg/kg; settings: Canis lupus familiaris
# Canis familiaris [24] = experiment: as §7; type: functional, organism-based; set-up: dose 1 mg/kg; settings: Canis lupus familiaris
# Canis familiaris [25] = experiment: (§9) Percent change in left ventricle contractile force in anesthetized dogs after intravenous administration at 3.0 mg/kg; type: functional, Canis lupus familiaris, Heart left ventricle
# Canis familiaris [26] = experiment: (§10) Percent change in mean arterial blood pressure after intravenous administration in anesthetized dogs at 3.0 mg/kg; type: functional, Canis lupus familiaris
# Canis familiaris [27] = experiment: Percent change in heart rate after intravenous administration in anesthetized dogs at 3.0 mg/kg; type: functional, Canis lupus familiaris
# Canis familiaris [28] = experiment: as §8; type: functional, Canis lupus familiaris; how it was run: as §4; remark: listed apart in the source
# [29] = Inhibition of crude cGMP phosphodiesterase from canine thoracic aorta (NR = no effect at 100 ug); type: tissue-based, Canis lupus familiaris
# How it was run: (§11)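 Crude PDEs from canine tissue homogenates: cAMP enzyme from cardiac tissue, cGMP enzyme from thoracic aorta. Value is drug concentration (μM) causing 50% inhibition. Mean of at least three determinations, ranges within ±10%.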
# Canis familiaris [30] = experiment: as §9; type: functional, Canis lupus familiaris, Heart left ventricle; how it was run: as §4; remark: listed apart in the source
# Canis familiaris [31] = experiment: as §10; type: functional, Canis lupus familiaris; how it was run: as §4; remark: listed apart in the source
# [32] = Inhibition of crude cAMP phosphodiesterase from canine […] (NR = no effect at 100 ug); set-up: species or system Canis lupus familiaris; how it was run: as §11
# Canis familiaris [33] = experiment: Percent change heart rate after intravenous administration in anesthetized dogs at 0.3 mg/kg (NC<10%); type: functional, Canis lupus familiaris; how it was run: as §4
# Mustela putorius furo = species: Mustela putorius furo; experiment: In vitro increase in contractile force in ferret papillary muscle strips (NR = not reached at 100 ug); type: functional, tissue-based; settings: Muscle tissue
# How it was run: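 Ferret papillary muscle contractile force measured in vitro; value is drug concentration (μM) giving a 20% rise in contractile force. Inotropic effect also tested with 1 μM propranolol coadministered. Mean of at least two determinations, ranges within ±10%.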
# Canis familiaris [34] = experiment: Percent change in heart rate after intravenous administration in anesthetized dogs at 3.0 mg/kg (NC<10%); type: functional, Canis lupus familiaris; how it was run: as §4
# Canis familiaris [35] = experiment: Percent change in left ventricle contractile force in anesthetized dogs after intravenous administration at 0.3 mg/kg (NC <10%); type: functional, organism-based; set-up: dose 0.3 mg/kg; settings: Canis lupus familiaris, Heart left ventricle
# Canis familiaris [36] = experiment: Percent change in heart rate after intravenous administration in anesthetized dogs at 1.0 mg/kg (NC<10%); type: functional, organism-based; set-up: dose 1 mg/kg; settings: Canis lupus familiaris
# Canis familiaris [37] = experiment: Percent change in heart rate after intravenous administration in anesthetized dogs at 0.3 mg/kg (NC<10%); type: functional, organism-based; set-up: dose 0.3 mg/kg; settings: Canis lupus familiaris
# Canis familiaris [38] = experiment: Percent change in heart rate after intravenous administration in anesthetized dogs at 0.1 mg/kg; type: functional, Canis lupus familiaris
# Canis familiaris [39] = experiment: Percent change in mean arterial blood pressure after intravenous administration in anesthetized dogs at 0.03 mg/kg (NC<10%); type: functional, organism-based; set-up: dose 0.03 mg/kg; settings: Canis lupus familiaris
# Canis familiaris [40] = experiment: Percent change in left ventricle contractile force in anesthetized dogs after intravenous administration at 0.03 mg/kg; type: functional, Canis lupus familiaris, Heart left ventricle
# [41] = Inhibition of crude cGMP phosphodiesterase from canine thoracic aorta (NR = no effect at 100 uM); type: tissue-based, Canis lupus familiaris; how it was run: as §1
# Canis familiaris [42] = experiment: Percent change in heart rate in anesthetized dogs after intravenous administration at 0.03 mg/kg; type: functional, Canis lupus familiaris
Structure (SMILES),IC50 [1] [µM],IC50 [2] [µM],CFC20 [3] [µM],EC50 (Canis familiaris [4]) [µM],EC50 (Canis familiaris [5]) [µM],other results
Oc1nc2ccccc2n2ccnc12,44,49,10,,,
Cc1nccn1-c1ccc2nc(O)c3cnc(C)n3c2n1,3,1,0.4,2,24,
CCc1nc(C)c2c(O)nc3ccc(N4CCOCC4)cc3n12,0.9,0.8,0.5,0.05,0.7,
CCc1nccn1-c1ncnc2c1nc(O)c1cnc(CC)n12,14,,,23,59,IC50 [6]: Not reached
CCc1nc(C)cn1-c1ccc2nc(O)c3c(C)nc(CC)n3c2c1,0.3,0.4,1,0.1,0.5,
CCc1nc(C)c2c(O)nc3ccc(-n4ccnc4)cc3n12,4,2,0.6,0.4,1.7,
CC(C)Cn1c(=O)n(C)c(=O)c2nc[nH]c21 [ISOBUTYLMETHYLXANTHINE],28,20,1.5,1,5.5,Delta (Canis familiaris [7]): <10%; Delta (Canis familiaris [8]): 41%; Delta (Canis familiaris [9]): 45%; Delta (Canis familiaris [10]): 32%; Delta (Canis familiaris [11]): 17%; Delta (Canis familiaris [12]): 69%; Delta (Canis familiaris [13]): 25%; Delta (Canis familiaris [14]): -18%; Delta (Canis familiaris [15]): <10%
Oc1nc2ccc(-n3ccnc3)cc2n2ccnc12,13,6,3.1,3.1,28,
CCc1nc(C)c2c(N)nc3ccccc3n12,38,22,,3.4,11,
CCc1ncc2c(O)nc3cccnc3n12,7,1,0.1,0.5,0.3,Delta (Canis familiaris [16]): <10% change from control; Delta (Canis familiaris [17]): -17%; Delta (Canis familiaris [18]): -40%; Delta (Canis familiaris [19]): 76%; Delta (Canis familiaris [20]): -25%; Delta (Canis familiaris [10]): 30%; Delta (Canis familiaris [21]): 50%; Delta (Canis familiaris [22]): 40%; Delta (Canis familiaris [13]): 31%
CCc1ncc2c(O)nc3ccncc3n12,5,5,0.3,2.2,5.2,
CCc1nc(C)c2c(O)nc3ccccc3n12,0.4,2,0.2,0.8,1.7,Delta (Canis familiaris [23]): <10% change from control; Delta (Canis familiaris [19]): 85%; Delta (Canis familiaris [10]): 22%; Delta (Canis familiaris [21]): 42%; Delta (Canis familiaris [22]): 39%; Delta (Canis familiaris [24]): <10% change from control; Delta (Canis familiaris [25]): 135%; Delta (Canis familiaris [26]): -40%; Delta (Canis familiaris [27]): 65%
Cc1cn2c(n1)c(O)nc1ccccc12,36,42,11,0.4,5.1,
O=[N+]([O-])OCC(CO[N+](=O)[O-])O[N+](=O)[O-] [NITROGLYCERIN],,,,0.007,0.01,Delta (Canis familiaris [28]): -20%; IC50 [29]: Not Active; Delta (Canis familiaris [8]): -9%; Delta (Canis familiaris [30]): -17%; Delta (Canis familiaris [31]): -39%; Delta (Canis familiaris [9]): <10%; IC50 [32]: Not Active; Delta (Canis familiaris [33]): <10%; Delta (Canis familiaris [12]): -14%; CFC20 (Mustela putorius furo): inactive; Delta (Canis familiaris [34]): <10%; Delta (Canis familiaris [14]): -30%
Cc1ncc2c(O)nc3ccc(-n4ccnc4)cc3n12,19,8,2,2.8,30,
Cc1ncc2c(O)nc3ccccc3n12,27,16,2.1,2.8,49,
Oc1nc2cccnc2n2ccnc12,27,44,2.2,10,11,Delta (Canis familiaris [35]): <10% change from control; Delta (Canis familiaris [23]): <10% change from control; Delta (Canis familiaris [36]): <10% change from control; Delta (Canis familiaris [19]): 42%; Delta (Canis familiaris [24]): <10% change from control; Delta (Canis familiaris [25]): 81%; Delta (Canis familiaris [26]): -40%; Delta (Canis familiaris [37]): <10% change from control; Delta (Canis familiaris [27]): 24%
Cc1nccn1-c1ccc2nc(O)c3cnc(C)n3c2c1,24,6,1.2,1.1,5.5,
CCc1ncc2c(O)nc3ccc(-n4ccnc4)cc3n12,3,2,1.2,0.3,5.3,
CCc1nc(C)c2c(=O)n(C)c3ccccc3n12,17,18,2.3,3.8,12,
Oc1nc2ccc(-n3ccnc3)nc2n2ccnc12,39,5,0.5,9.3,14,
Cc1[nH]c(=O)c(C#N)cc1-c1ccncc1 [MILRINONE],,6,0.5,0.7,1.6,Delta (Canis familiaris [38]): 20%; Delta (Canis familiaris [39]): <10% change from control; Delta (Canis familiaris [17]): -15%; Delta (Canis familiaris [20]): -33%; Delta (Canis familiaris [10]): 34%; Delta (Canis familiaris [40]): 31%; IC50 [41]: Not reached; Delta (Canis familiaris [22]): 82%; Delta (Canis familiaris [13]): 58%; Delta (Canis familiaris [42]): 12%
